An excerpt weighted towards active compounds, which were near 4.6% of everything screened.
OX1R antag-1: blocks the human orexin 1 receptor. O43613. OX1R-expressing cells, FRET antagonist read-out. inhibition, % at 6.6 µM. 330,000 compounds, 1.8% hits. AID 485270; in the data active = inhibition mostly above about 38%, no sharp cut-off; inactive = mostly below about 40%;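 note: 0% = agonist challenge alone and 100% = reference antagonist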
Target sequence (O43613 whole entry, looked up): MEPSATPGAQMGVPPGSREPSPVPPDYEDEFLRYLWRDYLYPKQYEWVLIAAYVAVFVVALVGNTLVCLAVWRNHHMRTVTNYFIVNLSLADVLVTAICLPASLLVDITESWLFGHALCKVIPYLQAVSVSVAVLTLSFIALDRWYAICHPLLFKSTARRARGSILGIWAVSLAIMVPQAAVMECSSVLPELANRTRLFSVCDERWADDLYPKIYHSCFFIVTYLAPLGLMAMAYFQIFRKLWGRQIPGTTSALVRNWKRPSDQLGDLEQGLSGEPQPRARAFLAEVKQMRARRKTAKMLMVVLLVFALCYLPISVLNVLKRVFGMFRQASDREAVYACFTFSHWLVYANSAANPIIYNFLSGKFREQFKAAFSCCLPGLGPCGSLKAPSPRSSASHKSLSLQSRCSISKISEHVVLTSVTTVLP
GPR7 antagonist: antagonists of human GPR7 (neuropeptides B/W receptor 1); P48145; 290,000 compounds, 1.1% hits; GPR7-expressing cells, fluorescence antagonist assay; inhibition, % at 4.4 µM; in the data active = inhibition above about 16%, passing the limit was not always enough;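 note: cells stimulated with the agonist NPW; 0% = agonist with vehicle and 100% = vehicle without agonist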
CHO parental Ca: counter-screen for OX1R antagonists: effect in parental CHO cells; parental CHO-K1, ATP-induced calcium, Fluo-8 fluorescence; inhibition, % at 5.6 µM; 330,000 compounds, 0.63% hits; AID 463079;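 active = inhibition above that plate's mean sample inhibition plus 3 SD, cut at about 26% in these data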;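 note: 0% = ATP-challenged DMSO wells and 100% = DMSO wells without ATP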
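Measured by: calcium-sensitive Fluo-8 fluorescence / Test system: CHO parental line / Controls: ATP-challenged DMSO wells low, unchallenged DMSO wells high / Measure: % inhibition / Compound: single nominal dose of 5.6 µM per compound / Replicates: single well per compound, no replicates / Reagent: ATP as calcium-mobilizing challenge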
TAAR1 ag: agonists of human TAAR1 | Q96RJ0 | 360,000 compounds, 0.99% hits | activation, % at 3 µM | CHO RD-HGA16 TAAR1, Fluo-8 calcium fluorescence; vehicle wells 0%, saturating PEA agonist 100%;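 active = activation above the mean activation of all test compounds in the run plus 3 SD, cut at about 38% in these data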
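test system = CHO RD-HGA16 cells carrying human TAAR1 plus Gα16 | schedule = 17-24 h seeding, 75 min 37 °C dye, 30 min RT | compound dosing = 3 µM single concentration | control set = DMSO and PEA EC100 | replicates = n 1 | signal = Fluo-8 fluorescence, 5 s baseline then 140 s kinetic read | measure = percent activation vs PEA EC100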
TAAR1 antag: antagonists of human TAAR1 | CHO RD-HGA16 TAAR1, Fluo-8 calcium fluorescence, antagonist | inhibition, % at 3 µM | 360,000 compounds, 1.5% hits | Q96RJ0 | AID 624466;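 active = inhibition above a per-plate cutoff, the mean inhibition of test compounds on that plate plus 3 SD, cut at about 49% in these data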;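 note: 0% = DMSO plus EC80 beta-PEA response and 100% = DMSO alone without agonist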
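Test system: hTAAR1-expressing CHO RD-HGA16 cells, Gα16-coupled; Probe or stimulus: EC80 β-phenethylamine stimulus; Compound dosing: single nominal final test compound concentration of 3 µM; Timing: 140 s kinetic read after compound, 140 s after agonist; Signal: Fluo-8 calcium-sensitive fluorescence; Measure: % inhibition of agonist calcium response; Controls: DMSO and EC80 PEA controls.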
OX1R antag-2: human HCRTR1 antagonism. 330,000 compounds, 0.43% hits. CHO/OX1R cells, Fluo-8 calcium fluorescence, orexin A. AID 434989. inhibition, % at 5 µM;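 active = inhibition above its plate's threshold, mean inhibition of all tested compounds on the plate plus 3 SD, cut at about 37% in these data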;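 note: 0% = orexin A challenge wells and 100% = SB-334867-A antagonist wells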
nonsel antag count: counter-screen for TAAR1 antagonists: nonselective antagonists. 2,400 compounds, 77% hits. AID 651780. shares compounds with TAAR1 antag. counterscreen cell line, calcium fluorescence, antagonist mode. inhibition, % at 3 µM; in the data active = inhibition above about 22%;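 note: CHO-Ga16 host cells stimulated with ATP at an EC80 level; 0% = agonist EC80 plus vehicle and 100% = vehicle without agonist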
TAAR1 ant conf: human TAAR1 antagonism, confirmed. shares compounds with TAAR1 antag. TAAR1-expressing cells, fluorescence antagonist read-out. inhibition, % at 3 µM. 2,400 compounds, 40% hits. AID 651785; in the data active = inhibition above about 49%;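 note: CHO-Ga16 host cells challenged with agonist PEA near its EC80; 0% = agonist at EC80 plus vehicle and 100% = vehicle with no agonist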
Ga16 ag counter: counter-screen for TAAR1 antagonists: nonselective Ga16 agonists; shares compounds with TAAR1 antag; Ga16-expressing cells, calcium fluorescence, agonist counterscreen; activation, % at 3 µM; 2,400 compounds, 18% hits; in the data active = activation above about 12%;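 note: 0% = vehicle wells and 100% = saturating stimulus response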
TAAR1 ag counter: counter-screen for human TAAR1 antagonists: TAAR1 agonists | shares compounds with TAAR1 antag | hTAAR1 cell line, fluorescence activation, agonist mode | activation, % at 3 µM | 2,400 compounds, 2% hits | AID 651955; in the data active = activation above about 37%;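 note: CHO cells stably expressing TAAR1 with calcium dye readout; 0% = DMSO vehicle and 100% = full agonist response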
An asterisk follows results filed as active; . = no result given.

SMILES	OX1R antag-1	GPR7 antagonist	CHO parental Ca	TAAR1 ag	TAAR1 antag	OX1R antag-2	nonsel antag count	TAAR1 ant conf	Ga16 ag counter	TAAR1 ag counter
CC(=O)Nc1ccc(NC2=C(Cl)C(=O)c3ccccc3C2=O)cc1	.	-4	.	-4	65*	.	40*	47	-3	-6
O=C(O)c1cccc(NC(=O)c2cn(-c3ccccc3)nc2-c2cc3ccccc3o2)c1	16	-4	18	12	64*	19	39*	42	6	4
COC(=O)c1cnn2c(C(F)(F)F)cc(-c3ccccc3)nc12	18	-11	2	6	-8	-31	.	.	.	.
COc1ccccc1OCCC(=O)NNC(=O)c1ccccc1F	1	.	-14	1	103*	-15	-7	-8	11	8
CCOc1cc(/C=N/NC(N)=O)cc(Br)c1OCC(=O)Nc1cccc2ccccc12	53	0	15	37	66*	-21	31*	55*	14*	17
CCN(CC)S(=O)(=O)c1ccc(N2CCN(C)CC2)c(NC(=O)CSCC(=O)Nc2cccc(C)c2)c1	9	.	-12	3	-14	-39	.	.	.	.
Nc1ccc(-c2nc3cc([N+](=O)[O-])ccc3o2)cc1	9	2	-6	5	55*	-22	20	19	3	-3
O=C(NCc1cccs1)c1cc(-c2ccccc2)nc2ccccc12	10	-3	-18	7	58*	-31	23*	40	7	6
CC(C)(C)n1nnnc1C(c1ccccc1)N1CCc2ccccc2C1 (centres undefined)	3	9	-15	.	.	-15	.	.	.	.
CCOc1cc(NC(=S)NCCCN2CCOCC2)c(OCC)cc1NC(=O)c1ccccc1C	23	-13	-18	8	4	-15	.	.	.	.
Cc1cccc(C(=O)OC(C)C(=O)Nc2ccc(S(=O)(=O)N3CCCC3)cc2)c1O (centres undefined)	-1	.	-6	15	68*	1	36*	55*	12*	18
COc1ccc(Cl)cc1NC(=O)CN(C)C(=O)c1ccc2c(c1)CC(c1ccccc1)OC2=O (centres undefined)	-4	.	-11	22	65*	-4	33*	53*	12*	14
CC(C)CCCC(C)CCOC(=O)CN1CCCC1 (centres undefined)	6	-5	-9	9	1	4	.	.	.	.
C[C@H](CO)N1C[C@H](C)[C@@H](CN(C)S(C)(=O)=O)Oc2ccc(NC(=O)C3CCCCC3)cc2C1=O	4	.	1	6	2	-1	.	.	.	.
CCCOc1ccccc1C(=O)N1CCNC(=O)C1CC(=O)OC(C)C (centres undefined)	3	-2	-11	7	-8	-22	.	.	.	.
Cc1cc(=O)oc2c3c(cc(OCC(=O)NCc4ccco4)c12)OC(C)(C)CC3	11	8	-6	0	57*	-25	24*	24	3	-2
CCN1/C(=C\c2ccc3cc(C)ccc3[n+]2CC)Sc2cc(C)c(C)cc21	.	9	.	16	13	.	.	.	.	.
Cc1ccoc1C(=O)N1CCCCC1C(=O)O (centres undefined)	23	-17	-6	7	-4	-21	.	.	.	.
COc1ccc(-c2cc(C(=O)N(C)CC(=O)Nc3cccc(F)c3)c3ccccc3n2)cc1	38	.	-1	8	82*	-13	41*	61*	10	6
CCCc1c(C(=O)N/N=C/c2c[nH]c3ccccc23)nnn1-c1nonc1N	.	.	.	29	63*	.	32*	47	12*	12
CCc1ccc[n+](-c2nc3ccccc3nc2C(=C=[N-])C#N)c1	35	-4	12	1	-13	-2	.	.	.	.
COc1ccc(-c2csc(NC(=O)[C@H](C)N3C(=O)C4CC=CCC4C3=O)n2)cc1OC (some centres undefined)	20	.	2	16	47	11	.	.	.	.
O=C(NCc1ccco1)c1cccc(Nc2nc3ccc(Br)cc3[nH]2)c1	19	-9	-26	18	56*	-22	24*	27	5	12
Cc1ccc(-c2[nH]ncc2/C=N/n2c(COc3ccccc3)nc3ccccc3c2=O)cc1	27	0	-14	10	66*	-4	33*	53*	7	7
COC(=O)CN1C(=O)[C@H]2[C@@H](C3CC3)N3C(=O)CN(Cc4ccccn4)C(=O)[C@@]3(Cc3ccccc3)[C@H]2C1=O	8	-5	-21	0	-5	-9	.	.	.	.
SMILES	OX1R antag-1	GPR7 antagonist	CHO parental Ca	TAAR1 ag	TAAR1 antag	OX1R antag-2	nonsel antag count	TAAR1 ant conf	Ga16 ag counter	TAAR1 ag counter
O=C(COC(=O)[C@@H]1CC(O)CN1S(=O)(=O)c1ccccc1[N+](=O)[O-])Nc1ccc2ccccc2c1 (some centres undefined)	12	4	1	25	68*	0	41*	50*	16*	13
O=C(Cc1ccc(F)cc1)Nc1nc(-c2ccc(F)cc2)cs1	12	-4	-5	4	82*	-3	46*	57*	7	-1
Cc1ccc(NC(=O)C2CCCO2)cc1[N+](=O)[O-] (centres undefined)	16	-7	0	1	-16	-3	.	.	.	.
CC(=O)Nc1ccc(-n2nnnc2SCC(=O)NCc2cccs2)cc1	45	11	2	8	11	-8	.	.	.	.
Cc1ccc(S(=O)(=O)/N=C2\C=C(Nc3cccc(C(=O)O)c3)C(=O)c3ccccc32)cc1	35	-21	-15	1	1	-20	.	.	.	.
NC(CCc1ccccc1)c1csc(Nc2ccc(C(=O)NCCO)cc2)n1 (centres undefined)	.	.	.	2	1	.	.	.	.	.
OC(COC(c1ccccc1)c1ccccc1)CN1CCc2ccccc2C1 (centres undefined)	12	-1	-24	5	-1	-57	.	.	.	.
O=C(CSc1nc(-c2ccccc2)cs1)NC(=O)NCc1ccco1	15	-15	-9	7	54*	-13	30*	42	5	2
CC(C)C[C@H]1CN=C(N(C)C)N1CCc1cccc(F)c1	0	.	-4	14	8	-29	.	.	.	.
CCN(CC)CCCNC(=O)C1CCN(c2ncnc3c2sc2cccc(F)c23)CC1	31	2	-11	0	-30	-18	.	.	.	.
Cc1csc(NC(=O)CSc2nc(C)nc3c2c(=O)n(C)c(=O)n3C)n1	0	.	-10	10	-6	-11	.	.	.	.
